Assay results reported in ChEMBL document CHEMBL1152513, “Synthesis and characterizations of novel quinoline derivatives having mixed ligand activities at the kappa and mu receptors: Potential therapeutic efficacy against morphine dependence” (Bioorg Med Chem, 2009).
Active and inactive are the calls of the source. The rule behind the calls is not given here.

Columns and labels:
Rattus norvegicus [1] = species: Rattus norvegicus; test: Induction of ERK phosphorylation in rat primary astrocyte at 40 uM after 10 mins
Summary of the method: (§1)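 Primary astrocytes from neocortex of newborn rat pups (<24 h), grown 10 days, then serum-starved 48 h. Treated 10 min at 40 µM; antagonists added 1 h before stimulation. pERK1/2 measured by western blot, 40 µg protein/lane, 10% SDS-PAGE, anti-p-ERK at 1:1000. Mean ± SEM of at least 3 blots, compared with untreated control.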

[2] = biological target: Kappa-type opioid receptor (Homo sapiens) (UniProt P41145); test: Displacement of [3H]dynorphin from human kappa opioid receptor expressed in C6 giloma cells measured total binding per mg of protein at 5 uM; assay type: cell-based
Kappa-type opioid receptor (Homo sapiens), sequence (P41145 whole entry): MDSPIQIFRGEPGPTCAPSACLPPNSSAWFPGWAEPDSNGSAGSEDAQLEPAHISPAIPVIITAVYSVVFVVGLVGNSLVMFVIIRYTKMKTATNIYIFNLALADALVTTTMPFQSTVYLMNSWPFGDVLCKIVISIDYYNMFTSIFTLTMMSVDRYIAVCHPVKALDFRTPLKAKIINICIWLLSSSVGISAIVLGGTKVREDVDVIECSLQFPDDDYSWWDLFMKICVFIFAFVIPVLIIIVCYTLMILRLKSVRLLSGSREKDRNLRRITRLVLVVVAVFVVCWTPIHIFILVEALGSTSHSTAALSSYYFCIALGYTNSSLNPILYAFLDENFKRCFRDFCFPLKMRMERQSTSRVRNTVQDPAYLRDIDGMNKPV
Summary of the method: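 Membranes from C6 glioma cells stably transfected with human KOR (G418 selected), harvested in PBS, homogenized in 50 mM Tris–HCl pH 7.4 and spun at 30,000g. Nonspecific binding defined with 10 µM U50488H. Read by filtration and counting.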

[3] = biological target: Mu-type opioid receptor (Rattus norvegicus) (UniProt P33535); test: Displacement of [3H]DAMGO from mu opioid receptor in rat brain measured total binding per mg of protein at 5 uM; assay type: tissue-based
Mu-type opioid receptor (Rattus norvegicus), sequence (P33535 whole entry): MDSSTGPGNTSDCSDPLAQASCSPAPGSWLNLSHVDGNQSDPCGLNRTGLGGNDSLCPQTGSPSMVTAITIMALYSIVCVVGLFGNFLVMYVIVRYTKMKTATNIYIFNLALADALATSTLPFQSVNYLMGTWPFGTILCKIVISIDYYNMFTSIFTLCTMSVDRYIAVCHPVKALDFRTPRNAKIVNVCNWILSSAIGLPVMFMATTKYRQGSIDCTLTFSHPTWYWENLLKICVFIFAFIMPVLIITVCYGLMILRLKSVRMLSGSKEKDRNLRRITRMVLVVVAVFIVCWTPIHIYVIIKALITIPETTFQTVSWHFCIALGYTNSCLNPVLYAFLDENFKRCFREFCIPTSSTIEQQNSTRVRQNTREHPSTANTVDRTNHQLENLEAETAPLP

Mus musculus [4] = test: Inhibition of naloxone-induced stereotype jumping in morphine treated mouse at 20 mg/kg, iv for 6 days; assay type: functional, organism-based; design: dose 20 mg/kg
Mus musculus [5] = test: Inhibition of naloxone-induced weight loss in mouse at 20 mg/kg, iv for 6 days; assay type: functional, organism-based; design: dose 20 mg/kg
Rattus norvegicus [6] = species: Rattus norvegicus; test: Induction of ERK phosphorylation in rat primary astrocyte at 40 uM after 10 mins in presence of naloxone; summary of the method: as §1

| SMILES | Activity (Rattus norvegicus [1]) | Activity [2] [%] | Activity [3] [%] | Activity (Mus musculus [4]) | Activity (Mus musculus [5]) | Activity (Rattus norvegicus [6]) |
| --- | --- | --- | --- | --- | --- | --- |
| Cc1cc(NCC(=O)Nc2cc(Cl)ccc2Cl)c2ccccc2n1 | Active | 74 | 66 |  |  |  |
| COc1ccc(NC(=O)CNc2cc(C)nc3ccccc23)cc1 | Active | 44 | 27 |  |  |  |
| Cc1ccc(C(=O)Nc2cc(C)nc3ccccc23)cc1 | Active | 58 | 62 | Active | Active |  |
| O=C(CCCl)Nc1ccccc1 | Active | 59 | 61 |  | Active |  |
| Cc1cc(NCC(=O)Nc2ccccc2Cl)c2ccccc2n1 | Active | 52 | 52 | Active |  |  |
| Cc1cc(NC(=O)C(Cl)Cl)c2ccccc2n1 | Active | 77 | 106 |  |  |  |
| C[C@@H](NC(=O)[C@@H](N)Cc1ccc(O)cc1)C(=O)NCC(=O)N(C)[C@@H](Cc1ccccc1)C(=O)NCCO |  |  | 76 |  |  |  |
| Cc1ccc(NC(=O)CCNc2cc(C)nc3ccccc23)cc1 | Active | 56 | 23 |  |  |  |
| Cc1cc(N)c2ccccc2n1 | Active | 71 | 95 |  |  |  |
| Cc1ccc(NC(=O)CNc2cc(C)nc3ccccc23)cc1 | Active | 90 | 47 | Active |  |  |
| Cc1cc(N(CC(=O)NC2CCCCC2)CC(=O)NC2CCCCC2)c2ccccc2n1 | Active | 114 | 53 |  |  |  |
| Cc1cc(NCC(=O)Nc2ccccc2)c2ccccc2n1 | Active | 38 | 30 | Active |  | inactive |
